Screening results deposited in PubChem by Broad Institute.
Rows were chosen to be rich in hits. Some 1.3% of all compounds tested hit in one or more screens of this group.
RAD54 inh: inhibitors of human RAD54 branch migration, primary screen, biochemical, fluorescence, single point; hit rate 0.14% among 360,000; inhibition, % at 10.4 µM; RAD54 Holliday junction branch migration, FAM/BHQ fluorescence; DNA repair and recombination protein RAD54-like (Homo sapiens), Q92698;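 active means mean normalized replicate activity at least 40 and at least half of replicates scoring 40 or more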;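 further: 0% = median of neutral control wells and 100% = median of positive control wells; inhibitors cause a drop in the FAM fluorescence signal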
MLL AF4-AF9 inh: inhibitors of AF4 peptide binding to AF9, primary screen, biochemical, AlphaScreen, biotin-AF4 peptide, FLAG-AF9, single point; Protein AF-9 (Homo sapiens), P42568; inhibition, % at 10 µM; hit rate 0.47% among 350,000;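 active means every replicate reaching a set inhibition limit, whatever the replicate mean, cut at about 25% in these data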;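 further: 0% = plate neutral control median and 100% = total signal loss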
CASP6 VEID inh: human caspase-6 inhibitors, primary screen, biochemical, VEID-R110 fluorescence, single point, set 2. purified caspase-6, Z-VEID-R110 cleavage fluorescence. hit rate 0.53% among 350,000. inhibition, % at 12.5 µM;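 active means mean inhibition across replicates at least about 35%, with every replicate also reaching that limit, limit read from the data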;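 further: 0% = median of neutral control wells and 100% = no fluorescence left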
Target sequence (P55212 24-179 limits assumed): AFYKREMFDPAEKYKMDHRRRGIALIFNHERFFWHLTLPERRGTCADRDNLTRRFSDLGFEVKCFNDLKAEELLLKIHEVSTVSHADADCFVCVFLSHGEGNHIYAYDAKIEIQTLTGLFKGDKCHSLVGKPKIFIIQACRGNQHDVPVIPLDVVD
Target sequence (P55212 194-293 limits assumed): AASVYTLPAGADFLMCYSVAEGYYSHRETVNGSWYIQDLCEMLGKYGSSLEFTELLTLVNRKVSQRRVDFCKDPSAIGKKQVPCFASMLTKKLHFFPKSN
RAD52 anneal inh: RAD52 DNA annealing inhibitors, primary screen, biochemical, FRET, single point, set 2. recombinant RAD52 DNA annealing, FRET fluorescence. inhibition, % at 18.7 µM. hit rate 0.46% among 360,000. AID 651710, 2012;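 active means every replicate showing at least 50% inhibition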
Xi reactivation: activators of inactive X chromosome reactivation, primary screen, imaging, XiGFP fibroblasts, GFP high-content imaging, set 2; XiGFP mouse fibroblasts, % GFP-positive cells imaging, 3 d; cells co-treated with 5-aza-dC sensitizer; scaled so ellipticine positive control = 100%; activation, % at 7.58 µM; hit rate 0.055% among 360,000; AID 743238, 2013;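 active means mean normalized replicate activation at least 10% and every replicate at or above 10%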;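 further: 0% = median of on-plate neutral control wells and 100% = ellipticine 6 µM median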
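assay system = SV40-immortalized XiGFP fibroblast cells, line 68-5-11 | buffer or medium = DMEM plus 5-aza-dC sensitizer | doses = single-point pinned compound dosing | times = 3-day compound exposure, then 15 min fixation at room temperature | benchmarks = positive control ellipticine, 6 µM final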
S100A4 MyoIIA: inhibitors of S100A4-myosin IIA peptide binding, primary screen, biochemical, fluorescence polarization, TAMRA-MyoIIA peptide; inhibition, % at 10.7 µM; hit rate 0.14% among 360,000;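 active means mean inhibition of at least 70% across replicates, with every replicate also reaching that level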
Target sequence (P26447 whole entry, looked up): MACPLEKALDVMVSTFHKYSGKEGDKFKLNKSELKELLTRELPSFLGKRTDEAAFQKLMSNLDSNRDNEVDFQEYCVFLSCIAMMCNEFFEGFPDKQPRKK
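Test system – S100A4 monomer (human) · Compound – single-point compound testing · Schedule – 5 min incubation before reading · Probe or stimulus – TAMRA-labelled myosin IIA heavy-chain peptide probe, 5 nM · Benchmarks – neutral control DMSO, positive control TFP · Medium – Calcium-containing HEPES buffer, pH 7.2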
* marks the source's active call; other numbers are inactive results; . = no result shown; ! = repeats disagree.

SMILES | RAD54 inh | MLL AF4-AF9 inh | CASP6 VEID inh | RAD52 anneal inh | Xi reactivation | S100A4 MyoIIA
COc1ccc(S(=O)(=O)Nc2cccc3c2O[C@@H](CN(C)C)[C@@H](C)CN([C@@H](C)CO)C3=O)cc1 | 6 | -2 | -1 | 1 | -1 | 2
COc1cccc(-c2ccc([C@@H]3[C@@H](CO)N4CCCCN(CC5CCOCC5)C[C@@H]34)cc2)c1 | 6 | 6 | 1 | 47 | . | -17
COc1ccc(NC(=O)Nc2ccc3c(c2)C(=O)N([C@@H](C)CO)C[C@@H](C)[C@H](CN(C)Cc2ccccc2)OCCCC[C@@H](C)O3)cc1 | 2 | 4 | 0 | 40 | 0 | -5
Cc1ccc(S(=O)(=O)N2CCC(C(=O)NCCCN3CCOCC3)CC2)cc1C | -7 | 0 | 60* | 4 | 0 | 0
O=C(c1ccccc1)c1c2c(cc3sc4ccccc4[n+]13)-c1cccc3cccc-2c13 | 105* | . | . | . | 73* | .
CC(=O)N(C)C[C@H]1Oc2ccc(N)cc2CC(=O)N(C)C[C@H]1C | . | . | . | . | 0 | .
CN1CCCCC(NC(=O)COCc2ccccc2)C1=O (stereo not given) | . | . | 38* | -1 | 0 | -1
Cc1ccc(C)c2c1c1ccccc1n2C | -1 | . | 1 | 9 | 0 | 2
O=C(O)[C@@H]1[C@@H](CO)[C@@H]2Cn3c(ccc(/C=C/c4ccccc4)c3=O)[C@@H]2N1Cc1ccc2c(c1)OCO2 | 6 | -9 | 50* | -60 | 0 | 0
O=C(c1cccnc1)N1CC(=O)N2[C@H](C1)[C@H](c1ccc(-c3cccnc3)cc1)[C@@H]2CO | . | 32* | 1 | -11 | 0 | -8
Cc1ccc(C2=N/C(=C\c3coc4ccccc4c3=O)C(=O)O2)cc1 | . | 0 | 44* | -22 | 0 | -13
CCC(=O)N(C)C[C@H]1Oc2ncc(-c3ccc(C)cc3)cc2C(=O)N([C@H](C)CO)C[C@H]1C | -1 | -11 | 1 | 11 | -1 | 2
O=C(O)CCCn1c(O)c(C=C2N=c3ccccc3=N2)sc1=S | -10 | -6 | 41* | -44 | 0 | 7
CC=Cc1ccc2n(c1=O)C[C@@H]1[C@@H](CO)[C@H](C(=O)NCc3ccccn3)[C@H]2N1CCC (mixture of isomers) | -3 | 0 | -2 | 96* | 0 | 26
COc1ccc(CCC(=O)Nc2ccc(S(=O)(=O)Nc3ncccn3)cc2)cc1 | 8 | -3 | -2 | -39 | 0 | -1
COC(=O)C1=C(C)NC(=S)NC1/C=C/c1ccccc1 (stereo not given) | 2 | 1 | -6 | -15 | 0 | 1
C[C@H]1CN([C@@H](C)CO)C(=O)c2ccccc2-c2ccccc2CO[C@H]1CN(C)Cc1ccc2c(c1)OCCN2C | -2 | 34* | 1 | 1 | 0 | 9
C[C@@H]1CN([C@@H](C)CO)S(=O)(=O)c2ccc(C#CCN(C)C)cc2O[C@@H]1CN(C)Cc1ccccc1 | -1 | 8 | 0 | -8 | 0 | -5
C[C@@H]1CN([C@H](C)CO)C(=O)c2cc(N(C)C)ccc2O[C@H]1CN(C)Cc1ccc(-c2ccccc2)cc1 | . | 50* | 3 | -5 | 0 | -1
COc1ccc(NC(=O)Nc2ccc3c(c2)C(=O)N([C@@H](C)CO)C[C@@H](C)[C@H](CN(C)Cc2ccc(C(F)(F)F)cc2)OCCCC[C@@H](C)O3)cc1 | -3 | -2 | 0 | -15 | 0 | 5
COc1ccccc1S(=O)(=O)N[C@@H]1CC[C@@H](CCn2cc(C3CCCC3)nn2)O[C@H]1CO | . | 2 | -1 | 6 | 0 | 5
CCN(CC)CCNc1nc2cc(OC)c(OC)cc2c2nc(-c3ccccc3)nn12 | 106* | . | . | . | . | .
Cc1ccc(NC(=O)Nc2nnc(-c3ccccc3)o2)cc1 | . | -1 | 38* | -1 | 0 | -1
COc1ccc2cc3cc(C(=O)NCCCN4CCOCC4)oc3nc2c1 | 60* | . | . | . | . | .
O=C(c1cccnc1)N1C[C@H]2[C@@H](c3ccccc31)[C@H](CO)N2C(=O)CN1CCOCC1 | -4 | -2 | . | -8 | 0 | 9
SMILES | RAD54 inh | MLL AF4-AF9 inh | CASP6 VEID inh | RAD52 anneal inh | Xi reactivation | S100A4 MyoIIA
O=C(O)C1CCCCC1C(=O)Nc1nc(-c2ccc(Cl)s2)cs1 (stereo not given) | . | -5 | 46* | -2 | 0 | -16
CN1CCN(C(=O)C[C@H]2CC[C@@H]3[C@H](COc4ccc(NC(=O)C5CCCC5)cc4C(=O)N3C)O2)CC1 | . | 1 | -2 | -2 | 0 | 8
c1cc(-c2ccc(C3[C@H]4CNC[C@@H]3N4CC3CCCC3)cc2)ccn1 (stereo not given in full) | . | 42* | -2 | 22 | 0 | 8
COCCNC(=O)c1ccccc1NC(=O)CN(c1ccc2c(c1)OCO2)S(C)(=O)=O | 1 | . | . | . | . | .
OC(CNC1CCCCC1)COCCOc1ccc(Br)cc1 (stereo not given) | -21 | 2 | 47* | 10 | 0 | 8
CCCC(=O)Nc1ccc2c(c1)OC[C@H](C)N(C(=O)c1cnccn1)C[C@@H](C)[C@@H](OC)CN(C)C2=O | -2 | -1 | 1 | 0 | 0 | -36
Cc1cc(O)c(Sc2ncn[nH]2)cc1NS(=O)(=O)c1ccc(Cl)cc1 | -6 | 0 | 5 | -2 | 0 | -7
CN1CCN(C(=O)C[C@@H]2CC[C@@H]3[C@H](COC[C@H](O)CN3C(=O)Nc3ccc(Cl)cc3)O2)CC1 | -8 | -8 | -3 | -8 | 0 | 11
O=c1cc(-c2ccccc2)oc2cc(O)c(O)c(O)c12 | 13 | -18 | 44* | -4 | . | 2
O=S(=O)(c1ccccc1)N1[C@@H]2CNC[C@H]1C2c1ccc(-c2cccnc2)cc1 (stereo not given in full) | . | -3 | 2 | -9 | 0 | 3
